GPR7 antagonist = blocks human GPR7 receptor signaling. inhibition, % at 4.4 µM. AID 1861. hit rate 1.1% among 290,000. GPR7-expressing cells, fluorescence antagonist assay. P48145; in the data active means inhibition above about 16%, passing the limit was not always enough;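 further: cells stimulated with the agonist NPW; 0% = agonist with vehicle and 100% = vehicle without agonist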
CHO parental Ca = signal in parental CHO cells, OX1R antagonist counter-screen | AID 463079 | parental CHO-K1, ATP-induced calcium, Fluo-8 fluorescence | hit rate 0.63% among 330,000 | inhibition, % at 5.6 µM;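 active means inhibition above that plate's mean sample inhibition plus 3 SD, cut at about 26% in these data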;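 further: 0% = ATP-challenged DMSO wells and 100% = DMSO wells without ATP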
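Test system: untransfected parental CHO cell line. Compound: one dose, 5.6 µM nominal. Detection: intracellular calcium via Fluo-8 no-wash fluorescent dye. Measure: % inhibition. Benchmarks: ATP-challenged DMSO wells low, unchallenged DMSO wells high.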
OX1R antag-1 = antagonists of human orexin 1 receptor (OX1R); AID 485270; inhibition, % at 6.6 µM; O43613; OX1R-expressing cells, FRET antagonist read-out; hit rate 1.8% among 330,000; in the data active means inhibition mostly above about 38%, no sharp cut-off; inactive means mostly below about 40%;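 further: 0% = agonist challenge alone and 100% = reference antagonist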
Target sequence (O43613 whole entry, looked up): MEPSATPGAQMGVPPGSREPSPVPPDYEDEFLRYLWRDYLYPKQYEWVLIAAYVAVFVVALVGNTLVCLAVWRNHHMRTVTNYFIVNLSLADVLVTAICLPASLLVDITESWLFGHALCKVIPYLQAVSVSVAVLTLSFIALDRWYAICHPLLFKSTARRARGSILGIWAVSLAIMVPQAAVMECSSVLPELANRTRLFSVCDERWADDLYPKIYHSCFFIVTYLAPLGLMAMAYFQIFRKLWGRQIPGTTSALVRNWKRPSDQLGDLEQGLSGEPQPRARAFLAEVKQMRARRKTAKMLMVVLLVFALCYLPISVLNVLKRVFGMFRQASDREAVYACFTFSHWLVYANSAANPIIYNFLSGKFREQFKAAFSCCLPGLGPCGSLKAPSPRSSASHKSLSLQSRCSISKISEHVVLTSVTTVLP
TAAR1 ag = agonists of human TAAR1; AID 624467; CHO RD-HGA16 TAAR1, Fluo-8 calcium fluorescence; vehicle wells 0%, saturating PEA agonist 100%; Q96RJ0; activation, % at 3 µM; hit rate 0.99% among 360,000;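 active means activation above the mean activation of all test compounds in the run plus 3 SD, cut at about 38% in these data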
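Benchmarks: low control DMSO, high control PEA (EC100); System: CHO RD-HGA16 cells carrying human TAAR1 plus Gα16; Detection: Fluo-8 fluorescence, 5 s baseline then 140 s kinetic read; Schedule: 17-24 h plating, Fluo-8 75 min 37 °C, 30 min RT; Read-out basis: % activation from peak over basal fluorescence ratio, DMSO-to-PEA scaled.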
TAAR1 antagonist = human TAAR1 antagonism; Q96RJ0; CHO RD-HGA16 TAAR1, Fluo-8 calcium fluorescence, antagonist; inhibition, % at 3 µM; hit rate 1.5% among 360,000;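 active means inhibition above a per-plate cutoff, the mean inhibition of test compounds on that plate plus 3 SD, cut at about 49% in these data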;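 further: 0% = DMSO plus EC80 beta-PEA response and 100% = DMSO alone without agonist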
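Test system: hTAAR1-expressing CHO RD-HGA16 cells, Gα16-coupled; Probe or stimulus: EC80 β-phenethylamine stimulus; Compound dosing: single nominal final test compound concentration of 3 µM; Timing: 140 s kinetic read after compound, 140 s after agonist; Signal: Fluo-8 calcium-sensitive fluorescence; Measure: % inhibition of agonist calcium response; Controls: DMSO and EC80 PEA controls.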
OX1R antag-2 = antagonists of human orexin 1 receptor. O43613. CHO/OX1R cells, Fluo-8 calcium fluorescence, orexin A. inhibition, % at 5 µM. hit rate 0.43% among 330,000;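 active means inhibition above its plate's threshold, mean inhibition of all tested compounds on the plate plus 3 SD, cut at about 37% in these data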;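 further: 0% = orexin A challenge wells and 100% = SB-334867-A antagonist wells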
* hit, by the source's call; . = no result shown. A selection: hits, their analogues and other compounds. The true share with any hit is near 4.5%.

SMILES	GPR7 antagonist	CHO parental Ca	OX1R antag-1	TAAR1 ag	TAAR1 antagonist	OX1R antag-2
Cc1cccc(OCCN2C(=O)C(=O)c3cc(C)ccc32)c1	9	-11	15	-1	-7	-4
O=C(CCC1CCCCC1)Nc1cccnc1	17	0	11	11	-9	-16
COc1cccc(OCCn2cc(/C=N/NC(=O)c3ccncc3)c3ccccc32)c1	13	-4	13	10	21	0
CC(C)CN(C(=O)CCCOc1ccc(Cl)cc1Cl)c1c(N)n(Cc2ccccc2)c(=O)[nH]c1=O	.	-28	39*	0	-21	12
CC1(C(=O)NS(=O)(=O)c2cccs2)CCN1C(=O)c1ccco1 (stereo not drawn)	.	.	.	2	-22	.
CCc1ccc(OCCNc2cc(N3CCNC(C)C3)ccc2[N+](=O)[O-])cc1 (stereo not drawn)	.	7	6	43*	8	17
Cc1ccc(OCC(=O)NNC(=O)c2cc3ccccc3o2)cc1C	-18	49*	6	2	-2	-5
Cc1nn(CC(=O)Nc2nnc(CC(=O)N3CCCC3)s2)c(=O)c2ccccc12	18*	-10	8	0	14	-16
COc1cc(/C=c2\sc3n(c2=O)CCCN=3)ccc1O	-4	5	68	8	-3	-23
CCc1oc2ccccc2c1C(=O)c1cc(Br)c(O)c(Br)c1	-10	-14	76*	0	15	-15
CCN(CC(=O)Nc1ccc(NC(C)=O)cc1)C(=O)c1c(C)nn(-c2ccc(F)cc2)c1Cl	.	-21	1	15	54*	-17
CC(C)(C)c1ccc(OCCCCCCN2CCNCC2)cc1	.	3	8	31	-38	-12
Cc1c(C(=O)N2CCCCC2)nn(-c2ccc(Cl)cc2)c(=O)c1C#N	-16	-20	61*	1	-11	-23
COc1ccc(C2=Cc3ccccc3C(CC(=O)C3CC3)N2c2ccc(C#CCCO)cc2)cc1 (stereo not drawn)	.	.	.	3	-15	.
O=C(COC(=O)c1ccc[n+]([O-])c1)Nc1ccccc1OC(F)F	.	-5	2	3	-12	7
Cc1ccc(-c2csc(NCCn3c(-c4ccncc4)nc4ccccc43)n2)cc1	6	-30	60*	15	41	-10
CSc1ccc(/C=N/N(C)S(=O)(=O)c2ccc(C)cc2)cc1	-20	63*	15	-2	2	7
COC(=O)C1=C(C)NC(=O)NC1c1ccc([N+](=O)[O-])o1 (stereo not drawn)	-1	-13	77*	3	10	-16
Cc1ccc(S(=O)(=O)N2CCN(C(=O)COC(=O)CCOc3cc(C)ccc3C)CC2)cc1	.	58*	22	8	36	1
O=C(NCCCN1CCOCC1)c1sc2cc(Cl)ccc2c1Cl	0	-1	9	7	7	-35
Brc1ccc(N/N=C(/N=Nc2nn[nH]n2)c2ccccc2)cc1	-15	-8	47*	4	19	-9
CCOC(=O)[C@]12CCCC=C1N(Cc1ccccc1)C(=O)[C@H](CC(=O)NCCc1ccccc1OC)C2	.	.	.	28	-22	.
O=C(N/N=C/c1ccc(O)cc1)Nc1cccc2nsnc12	-22	3	34	38*	67*	13
CCCNc1nc2nc3ccccn3c(=O)c2cc1C(=O)NCCN1CCOCC1	-8	-5	52*	0	-2	-7
Cc1c(NC(=O)CN2C(=O)C3C4C=CC(C4)C3C2=O)c(=O)n(-c2ccccc2)n1C (stereo not drawn)	-12	-9	7	4	4	2
SMILES	GPR7 antagonist	CHO parental Ca	OX1R antag-1	TAAR1 ag	TAAR1 antagonist	OX1R antag-2
O=S(=O)(c1ccc(Br)c2nsnc12)N1CCOCC1	19	-3	40*	1	9	1
CSc1nnc(C)c(/C=C/Nc2ccc(F)cc2)n1	-4	-2	23	68*	32	-18
OC(c1ccc(F)cc1)c1nc(-c2cc3ccccc3o2)cs1 (stereo not drawn)	.	.	.	45*	75*	.
O=C1NC(=S)/C(=C\c2ccc(-c3ccccc3Cl)o2)S1	-5	12	44	9	50*	18
O=C(NCCc1ccc(F)cc1)C1CCCO1 (stereo not drawn)	-2	2	7	0	5	-7
N#CC1=C(N)SC(N)=C(C#N)C1Cc1ccccc1	-2	5	39*	43*	38	36
C[C@@H]1C=CCCO[C@]12C(=O)Nc1ccccc12	.	.	.	0	-6	.
CCCCN(C)C(=O)c1nc2ccccn2c1CN1CCN(c2ncccn2)CC1	-12	-16	1	1	7	-7
O=C(Nc1cccc(-c2cccc(F)c2)c1)C1CCN(C2CCOCC2)CC1	4	-18	0	8	-18	-16
Cc1ccn2cc(CNS(=O)(=O)c3ccc4ccccc4c3)nc2c1	2	4	41	0	-7	-10
C=CC[C@H](CC(=O)N[C@H](CO)Cc1ccccc1)C(=O)N[C@@H](COC(=O)[C@H](CC=C)CC(=O)OC(C)(C)C)Cc1c[nH]c2ccccc12	.	-17	4	11	60*	-16
COc1ccc(C(=O)OCC(=O)Nc2sccc2C(N)=O)cc1[N+](=O)[O-]	.	-16	17	29	55*	6
CCCCN1C(=O)/C(=C/C=C2\Oc3ccccc3N2CC)SC1=S	10	.	.	180*	90*	.
O=C1C=C(Nc2ccccc2O)c2ccccc2C1=O	3	-9	58*	2	-7	-3
CCOC(=O)c1cnc(-n2nc(C)cc2C)nc1Nc1ccc(OC)cc1	-10	-21	13	-1	7	-39
CC1CC(=O)NN=C1c1ccc(NCCO)c([N+](=O)[O-])c1 (stereo not drawn)	-9	-11	59*	7	-1	4
O=C(Nc1ccc(N2CCOCC2)c(Cl)c1)c1ccc(-n2cnnc2)cc1	4	3	15	2	1	-6
COc1ccccc1/C=C(\C#N)C(=O)c1cccn1C	15	-15	5	4	0	4
COCC(C)n1c(SCC(=O)N2CCc3ccccc3C2)nc2ccccc2c1=O (stereo not drawn)	-5	-21	70*	0	-9	-25
Cc1cccc(CCNC(=O)CCc2nc(-c3ccccc3F)no2)c1	17	-16	15	17	-8	-3
NC(=O)c1c(N)[nH]c(C(=O)c2ccccc2)c1-c1ccccc1Cl	.	.	.	9	19	.
COc1cccc(Cn2c(N)c(C#N)c3nc4ccccc4nc32)c1OC	0	-11	46*	4	6	2
